In ChEMBL document CHEMBL1148398, “Design, synthesis, and biological evaluation of thio-containing compounds with serum HDL-cholesterol-elevating properties” (2004):

Legend:
Rattus norvegicus [1] = assay: Effect of compound on total plasma cholesterol levels in 7th group of normal chow-fed male rats after a dose of 100 mg/kg/day; type: functional, organism-based
How it was run: (§1)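 Male Sprague–Dawley CD rats (60–80 g) on Purina 5001 chow with a reverse 12 h light/dark cycle. Dosed once daily by oral gavage for 4 days, suspended in 1.3% Tween 80 / 0.25% CMC. Fasted overnight and bled 24 h after the last dose. Serum TC and glycerol-blanked TG measured enzymatically; VLDL-C by FPLC fractionation with cholesterol assay. n=6, mean ± SEM.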

Cricetinae gen. sp. [2] = assay: Effect of compound on low-density lipoprotein cholesterol levels in 4th group of cholesterol-fed male hamsters at 100 mg/kg/day after 14 days of treatment; conditions: Mesocricetus auratus
Cricetinae gen. sp. [3] = assay: Effect of compound on high-density lipoprotein cholesterol levels in 2nd group of cholesterol-fed male hamsters at 10 mg/kg/day after 14 days of treatment; type: functional, organism-based
Rattus norvegicus [4] = assay: Effect of compound on thyroxine levels in 3rd group of normal chow-fed male rats after a dose of 5 mg/kg/day; type: functional, organism-based
How it was run: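 Male Sprague–Dawley CD rats, 60–80 g, on standard chow with reverse 12 h light/dark cycle. One oral gavage dose daily for 4 days, suspended in 1.3% Tween 80 and 0.25% CMC. Fasted overnight; sacrificed 24 h after the last dose. Serum TC on clinical analyzer, lipoproteins by FPLC with cholesterol per fraction, T4 on analyzer. Mean ± SEM, six rats per group.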

Rattus norvegicus [5] = assay: Effect of compound on total plasma cholesterol levels in 5th group of normal chow-fed male rats after a dose of 20 mg/kg/day; type: functional, organism-based; how it was run: as §1
Rattus norvegicus [6] = assay: Effect of compound on alanine aminotransferase (ALT) levels in 7th group of normal chow-fed male rats after a dose of 100 mg/kg/day; type: functional, organism-based
How it was run: (§2)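 Male Sprague–Dawley CD rats (60–80 g) on standard chow under a reversed 12 h light/dark cycle. Compound was suspended in 1.3% Tween 80/0.25% CMC and given as a single daily oral gavage dose for 4 days. Rats were fasted overnight and killed 24 h after the last dose. Serum ALT, AST, ALKP and LDH were read on a clinical analyzer. Weight gain was start versus end weight. Mean ± SEM, n = 6.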

[7] = Effect on serum lipids in 3rd group of cholesterol-fed male hamsters at 30 mg/kg/day after 14 days of treatment was evaluated as ratio of total cholesterol levels to high-density lipoprotein cholesterol levels; type: functional
How it was run: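 Male Syrian Golden hamsters on chow plus 0.25% cholesterol, 2 weeks before and during dosing. Oral gavage for 14 days in 2% Tween 80/saline. Fasted 4 h before sacrifice. Serum total cholesterol measured enzymatically; HDL-C from cholesterol in FPLC lipoprotein fractions; TC/HDL-C ratio calculated. Six per group, mean ± SEM.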

[8] = Effect on serum lipids in 1st group of normal chow-fed male rats after a dose of 1 mg/kg/day was evaluated as ratio of total plasma cholesterol levels to high-density lipoprotein cholesterol levels; type: functional
How it was run: (§3)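 Male Sprague–Dawley CD rats, 60–80 g, chow-fed, dosed by oral gavage daily for 4 days in 1.3% Tween 80/0.25% CMC. Fasted overnight, bled 24 h after the last dose. Serum total cholesterol by enzymatic reagent; HDL-C from cholesterol in FPLC fractions; TPC/HDL-C ratio calculated. Six per group, mean ± SEM.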

Mesocricetus auratus [9] = assay: Effect of compound on liver weight in 4th group of cholesterol-fed male hamsters at 100 mg/kg/day after 14 days of treatment
Rattus norvegicus [10] = assay: Effect of compound on lactic dehydrogenase (LDH) levels in 4th group of normal chow-fed male rats after a dose of 10 mg/kg/day; type: functional, organism-based
How it was run: (§4)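 Male Sprague–Dawley CD rats, 60–80 g, on chow with a reverse 12 h light/dark cycle. Given one oral gavage dose daily for 4 days, suspended in 1.3% Tween 80/0.25% CMC. Fasted overnight and sacrificed 24 h after the last dose for blood and liver. Serum liver enzymes read on a clinical analyzer. Six per group, mean ± SEM.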

[11] = Effect on serum lipids in 2nd group of normal chow-fed male rats after a dose of 2 mg/kg/day was evaluated as ratio of total plasma cholesterol levels to high-density lipoprotein cholesterol levels; type: functional; how it was run: as §3
Mesocricetus auratus [12] = assay: Effect of compound on liver weight in 3rd group of cholesterol-fed male hamsters at 30 mg/kg/day after 14 days of treatment
Cricetinae gen. sp. [13] = assay: Effect of compound on aspartate aminotransferase (AST) levels in 3rd group of cholesterol-fed male hamsters at 30 mg/kg/day after 14 days of treatment; conditions: Mesocricetus auratus
Rattus norvegicus [14] = assay: Percent change in total plasma cholesterol following oral administration of compound in normal chow-fed rats at 100 mg/kg/day for 4 days; type: functional
How it was run: (§5)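 Chow-fed male Sprague–Dawley CD rats, 60–80 g, gavaged 100 mg/kg/day for 4 days in 1.3% Tween 80/0.25% CMC. Fasted overnight, bled 24 h after the last dose. Total cholesterol and glycerol-blanked triglycerides read enzymatically; lipoproteins by FPLC with cholesterol per fraction. % change versus control; six per group, p < 0.05.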

Rattus norvegicus [15] = assay: Effect of compound on very low-density lipoprotein cholesterol levels in 2nd group of normal chow-fed male rats after a dose of 2 mg/kg/day; type: functional, organism-based; how it was run: as §1
Rattus norvegicus [16] = assay: Effect of compound on triglycerides level in 2nd group of normal chow-fed male rats after a dose of 2 mg/kg/day; type: functional, organism-based; how it was run: as §1
Rattus norvegicus [17] = assay: Percent change in high-density lipoprotein cholesterol following oral administration of compound in normal chow-fed rats at 100 mg/kg/day for 4 days; type: functional; how it was run: as §5
[18] = Effect on serum lipids in 6th group of normal chow-fed male rats after a dose of 50 mg/kg/day was evaluated as ratio of total plasma cholesterol levels to high-density lipoprotein cholesterol levels; type: functional; how it was run: as §3
Cricetinae gen. sp. [19] = assay: Effect of compound on lactic dehydrogenase (LDH) levels in 2nd group of cholesterol-fed male hamsters at 10 mg/kg/day after 14 days of treatment; conditions: Mesocricetus auratus
Rattus norvegicus [20] = assay: Effect of compound on high-density lipoprotein cholesterol levels in 7th group of normal chow-fed male rats after a dose of 100 mg/kg/day; type: functional, organism-based
Rattus norvegicus [21] = assay: Effect of compound on liver weight in 7th group of normal chow-fed male rats after a dose of 100 mg/kg/day; type: functional; how it was run: as §4
Rattus norvegicus [22] = assay: Effect of compound on gain in body weight in 5th group of normal chow-fed male rats after a dose of 20 mg/kg/day; type: functional; how it was run: as §2
Cricetinae gen. sp. [23] = assay: Effect of compound on very low-density lipoprotein cholesterol levels in 1st group of cholesterol-fed male hamsters at 3 mg/kg/day after 14 days of treatment; conditions: Mesocricetus auratus
[24] = Effect on serum lipids in 3rd group of normal chow-fed male rats after a dose of 5 mg/kg/day was evaluated as ratio of total plasma cholesterol levels to high-density lipoprotein cholesterol levels; type: functional; how it was run: as §3

CCN1CC(=O)N(c2cc(Cl)ccc2C)C1=S
Serum level (Rattus norvegicus [1]): 118 mg/dL
Serum level (Cricetinae gen. sp. [2]): 102 mg/dL
Serum level (Cricetinae gen. sp. [3]): 133 mg/dL
Serum level (Rattus norvegicus [4]): 4.23 µg/dL
Serum level (Rattus norvegicus [5]): 84 mg/dL
Level (Rattus norvegicus [6]): 67 U l-1
Ratio [7]: 2.39
Ratio [8]: 1.45
Liver weight (Mesocricetus auratus [9]): 8.95 g
Level (Rattus norvegicus [10]): 553 U l-1
Ratio [11]: 1.37
Liver weight (Mesocricetus auratus [12]): 8.5 g
Level (Cricetinae gen. sp. [13]): 204 U l-1
Change (Rattus norvegicus [14]): 72.8%
Serum level (Rattus norvegicus [15]): 2.8 mg/dL
Serum level (Rattus norvegicus [16]): 15 mg/dL
Change (Rattus norvegicus [17]): 89.1%
Ratio [18]: 2.03
Level (Cricetinae gen. sp. [19]): 1310 U l-1
Serum level (Rattus norvegicus [20]): 76 mg/dL
Liver weight (Rattus norvegicus [21]): 7.8 g
Body weight (Rattus norvegicus [22]): 30.3 g
Serum level (Cricetinae gen. sp. [23]): 115 mg/dL
Ratio [24]: 1.39
